Here are results for seven molecules from ChEMBL document CHEMBL1146145, “Isobrassinin and its analogues: novel types of antiproliferative agents” (Bioorg Med Chem Lett, 2006).

Where only a bound is given, the exact number is not on record here.

Holding throughout (settings): read-out: Inhibition
The nature of series [1]: Cytotoxicity against human HeLa cells at 30 uM. Type of series: cell-based. An outline of the steps: (§1)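 MTT assay. Human HeLa (cervix adenocarcinoma), MCF7 (breast adenocarcinoma) and A431 (squamous skin carcinoma) cells were grown in minimal essential medium with 10% foetal bovine serum, antibiotic–antimycotic agents and non-essential amino acids, then seeded in 96-well plates. On day 2 the medium was replaced with compound-containing medium (DMSO final ≤0.1%). Exposure lasted 72 h, followed by 4 h MTT and DMSO solubilization of the formazan.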

Series [2] can be described thus: Cytotoxicity against human MCF7 cells at 30 uM. It is filed as cell-based. The method, boiled down: as §1
Series [3] can be described thus: Cytotoxicity against human A431 cells at 30 uM. It is filed as cell-based, A-431. The method, boiled down: as §1

As for `c1ccc(CSC2=NCc3[nH]c4ccccc4c3S2)cc1`, the cytotoxicity at 30 µM was found to be 45.8% in series [1] and 37.3% in series [2].
On to `CSC1=NCc2[nH]c3ccccc3c2S1` [ISOCYCLOBRASSININ], for which the cytotoxicity at 30 µM in series [1] is 44.5%; in series [3] it was below 10%; in series [2] it was below 10%.
With `CSC(=S)NCc1c[nH]c2ccccc12` [BRASSININ], the cytotoxicity at 30 µM worked out at 25.2% in series [1] and 21.5% in series [2].
With `CNC(=S)NCc1cc2ccccc2[nH]1`, the cytotoxicity at 30 µM in series [1], in series [3] and in series [2] was below 10% in each case.
For the molecule `CSC(=S)NCc1cc2ccccc2[nH]1` [ISOBRASSININ], the cytotoxicity at 30 µM in series [1] worked out at 83.6%; in series [3] it was 78.6%; in series [2], 86.2%.
As to `S=C(NCc1cc2ccccc2[nH]1)Nc1ccccc1`, the cytotoxicity at 30 µM in series [1] turned out to be 50%; in series [3], 45.7%; in series [2], 57.4%.
Regarding `S=C(NCc1cc2ccccc2[nH]1)SCc1ccccc1`, the cytotoxicity at 30 µM was found to be 76.1% in series [1], 70.7% in series [3] and 89% in series [2].
